Series [1] is described as follows: Antitumor activity against mouse Gardner lymphosarcoma allografted in C3H mouse assessed as tumor growth inhibition at 0.10 mg/kg, ip administered daily for 8 to 10 days. Format: functional. As to conditions: route intraperitoneal, read-out: TGI. The gist of the method:
(§1)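 Gardner lymphosarcoma in C3H mice; sulfate salts unless noted, given ip daily for 8–10 days, treatment starting 8 days after tumor implantation. Tumor growth inhibition scored as –, 0–25%; +, 26–50%; ++, 51–75%; +++, 76–100%; T, lethal to ≥5 of 10 animals per group. Average of one or more tests.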

Series [2] is described as follows: Antitumor activity against mouse Gardner lymphosarcoma allografted in C3H mouse assessed as tumor growth inhibition at 0.05 mg/kg, ip administered daily for 8 to 10 days. Format: functional. The conditions noted are these: route intraperitoneal, read-out: TGI. The method in brief: as §1
In series [3] the test system is Mus musculus. The experiment in a line: Toxicity in C3H mouse allografted with mouse Gardner lymphosarcoma assessed as lethality at 0.40 mg/kg, ip administered daily for 8 to 10 days. The class given is organism-based. Details: dose 0.4 mg/kg, route intraperitoneal. The conditions noted are these: in vivo, 0.4 mg/kg. The method in brief: (§2)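 Tumor-bearing mice given sulfate salts ip daily for 8–10 days; values are the average of one or more tests. Toxic means lethal to ≥5 of 10 animals per group.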

The subject of series [4] is Mus musculus. The experiment in a line: Toxicity in C3H mouse allografted with mouse Gardner lymphosarcoma assessed as lethality at 0.20 mg/kg, ip administered daily for 8 to 10 days. Also noted: dose 0.2 mg/kg, route intraperitoneal. The class given is organism-based. As to conditions: in vivo, 0.2 mg/kg. The gist of the method:
as §2

The nature of series [5]: Antitumor activity against mouse Gardner lymphosarcoma allografted in C3H mouse assessed as tumor growth inhibition at 0.20 mg/kg, ip administered daily for 8 to 10 days. The class given is functional. The conditions noted are these: route intraperitoneal, read-out: TGI. The gist of the method:
as §1

Series [6] is described as follows: Antitumor activity against mouse Gardner lymphosarcoma allografted in C3H mouse assessed as tumor growth inhibition at 0.30 mg/kg, ip administered daily for 8 to 10 days. Format: functional. The conditions noted are these: route intraperitoneal, read-out: TGI. The method in brief:
as §1

In series [7] the test system is B16. In words: Antitumor activity against mouse B16 cells allografted in C57BL/6 mouse assessed as prolongation of host survival at 0.90 mg/kg, ip administered on days 1,5 and 9. Format: functional. The conditions noted are these: route intraperitoneal. The method in brief:
(§3)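 B16 melanoma cells (10⁶ inoculum) implanted ip in C57BL/6 mice; groups of 10. Sulfate salts unless noted, given ip on days 1, 5 and 9. Single test. Survival prolongation is expressed as percent versus controls, with survivors counted on day 60. Toxic means deaths of ≥5 of 10 animals before the first control death.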

Series [8] deals with B16. In words: Antitumor activity against mouse B16 cells allografted in C57BL/6 mouse assessed as prolongation of host survival at 0.60 mg/kg, ip administered on days 1,5 and 9. The conditions noted are these: route intraperitoneal. The class given is functional. The method in brief: as §3
Series [9] is described as follows: Antitumor activity against mouse Gardner lymphosarcoma allografted in C3H mouse assessed as tumor growth inhibition at 0.40 mg/kg, ip administered daily for 8 to 10 days. The conditions noted are these: route intraperitoneal, read-out: TGI. The class given is functional. The gist of the method: as §1
Series [10] concerns Mus musculus. The experiment in a line: Toxicity in C57BL/6 mouse allografted with mouse B16 cells assessed as animal death at 1.20 mg/kg, ip administered on days 1,5 and 9. As to conditions: in vivo, 1.2 mg/kg. The class given is organism-based. Also noted: dose 1.2 mg/kg, route intraperitoneal. The gist of the method: as §3
The test system of series [11] is P388/VCR. The experiment in a line: Antitumor activity against mouse P388/VCR cells allografted in B6D2F1 mouse assessed as increase in host lifespan at 1.20 mg/kg, ip administered on days 1, 5 and 9. The class given is functional. The conditions noted are these: dose 1.2 mg/kg; route intraperitoneal. The method in brief:
(§4)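 P388/VCR leukemia in groups of 10 B6D2F1 mice, run at Lilly using the cell strain received from NCI. Sulfate salts given ip on days 1, 5 and 9. Read-out is percent increase in lifespan.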

In series [12] the test system is P388/VCR. The experiment in a line: Antitumor activity against mouse P388/VCR cells allografted in B6D2F1 mouse assessed as increase in host lifespan at 0.60 mg/kg, ip administered on days 1, 5 and 9. The class given is functional. As to conditions: dose 0.6 mg/kg; route intraperitoneal. The gist of the method:
as §4

The subject of series [13] is P388/VCR. In words: Antitumor activity against mouse P388/VCR cells allografted in B6D2F1 mouse assessed as increase in host lifespan at 0.90 mg/kg, ip administered on days 1, 5 and 9. The class given is functional. The conditions noted are these: dose 0.9 mg/kg; route intraperitoneal. The method in brief: as §4
The subject of series [14] is CHO. In words: Mitotic arrest in CHO cells assessed as increase in cell accumulation at 0.2 ug/ml. The class given is functional, Cricetulus griseus. The gist of the method: (§5)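 Chinese hamster ovary cells in tissue culture, scored for mitotic arrest as increase in cells in mitotic arrest over control: +++, 40–50%; ++, 15–40%; +, 10–15%; ±, 7–10%; –, 3–7%. Cytotoxicity noted separately.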

The subject of series [15] is CHO. The experiment in a line: Mitotic arrest in CHO cells assessed as increase in cell accumulation at 0.02 ug/ml. Format: functional, Cricetulus griseus. The method in brief: as §5
The subject of series [16] is CHO. In words: Mitotic arrest in CHO cells assessed as increase in cell accumulation at 0.002 ug/ml. The class given is functional, Cricetulus griseus. The gist of the method: as §5
In series [17] the test system is Mus musculus. In words: Toxicity in C3H mouse allografted with mouse Gardner lymphosarcoma assessed as lethality at 0.5 mg/kg, ip administered daily for 8 to 10 days. Format: organism-based. Also noted: dose 0.5 mg/kg, route intraperitoneal. As to conditions: in vivo. The gist of the method: as §2
The nature of series [18]: Antitumor activity against mouse P1534 cells allografted in DBA2 mouse assessed as tumor growth inhibition at 0.20 mg/kg, ip administered daily for 8 to 10 days. Format: functional. As to conditions: route intraperitoneal, read-out: TGI. The method in brief: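 P1534(J) leukemia implanted sc in DBA2 mice; sulfate salts dosed ip daily for 8–10 days. Growth inhibition scored –, 0–25%; +, 26–50%; ++, 51–75%; +++, 76–100%; T, lethal to ≥5 of 10 animals per group. Average of one or more tests.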

Structures are written as SMILES.

In the case of `C=CC(=O)OCCNC(=O)[C@@]1(O)[C@H](O)[C@]2(CC)C=CCN3CC[C@@]4(c5cc([C@@]6(C(=O)OC)C[C@@H]7CN(CCc8c6[nH]c6ccccc86)C[C@](O)(CC)C7)c(OC)cc5N(C)[C@@H]14)[C@@H]32`, in series [1], the inhibition in vivo at 0.1 mg/kg was 76%. The inhibition in vivo at 0.05 mg/kg in series [2] is 51%. Besides, the Activity result with Mus musculus [3] and with Mus musculus [4] was “Toxic” in each case.

On to `CC[C@]1(O)C[C@H]2CN(CCc3c([nH]c4ccccc34)[C@@](C(=O)OC)(c3cc4c(cc3OC)N(C)[C@H]3[C@@](O)(C(=O)NCCS)[C@H](O)[C@]5(CC)C=CCN6CC[C@]43[C@@H]65)C2)C1.O=S(=O)(O)O`, for which the inhibition in vivo at 0.1 mg/kg in series [1] came to 0%. In series [5], the inhibition in vivo at 0.2 mg/kg came out at 26%. Also, the inhibition in vivo at 0.3 mg/kg in series [6] worked out at 51%. Also, the survival at 0.9 mg/kg in the series on B16 [7] was 141%. For the same compound, in the series on B16 [8], the survival at 0.6 mg/kg stood at 170%. For the same compound, the inhibition in vivo at 0.4 mg/kg in series [9] turned out to be 76%. In the series on Mus musculus [10], the Activity result was “Toxic”.

Turning to `CC[C@]1(O)C[C@H]2CN(CCc3c([nH]c4ccccc34)[C@@](C(=O)OC)(c3cc4c(cc3OC)N(C)[C@H]3[C@@](O)(C(=O)NCCSC)[C@H](O)[C@]5(CC)C=CCN6CC[C@]43[C@@H]65)C2)C1.O=S(=O)(O)O`, the Activity is on record as 6% in the series with P388/VCR [11]; 20% in the series with P388/VCR [12]; 42% in the series with P388/VCR [13]; 15% in the series on CHO [14]; 15% with CHO [15]; “Toxic” with Mus musculus [3]. The Activity is 3% in the series with CHO [16] and “Toxic” in the series with Mus musculus [10]. Also, the inhibition in vivo at 0.1 mg/kg in series [1] amounted to 0%. Also, the inhibition in vivo at 0.2 mg/kg in series [5] came out at 0%. Moreover, the survival at 0.9 mg/kg in the series with B16 [7] amounted to 58%. For the same compound, the survival at 0.6 mg/kg in the series with B16 [8] is 163%.

Consider `CC[C@]1(O)C[C@H]2CN(CCc3c([nH]c4ccccc34)[C@@](C(=O)OC)(c3cc4c(cc3OC)N(C)[C@H]3[C@@](O)(C(=O)NCCCSC)[C@H](O)[C@]5(CC)C=CCN6CC[C@]43[C@@H]65)C2)C1.O=S(=O)(O)O`, for which the inhibition in vivo at 0.1 mg/kg in [1] came out at 0%. Further, the inhibition in vivo at 0.2 mg/kg in series [5] was found to be 0%. Also, the Activity entry in the series with Mus musculus [3] and in the series on Mus musculus [10] was “Toxic” throughout. Also, the survival at 0.9 mg/kg with B16 [7] was 141%. Moreover, in the series with B16 [8], the survival at 0.6 mg/kg amounted to 101%.

`CC[C@]1(O)C[C@H]2CN(CCc3c([nH]c4ccccc34)[C@@](C(=O)OC)(c3cc4c(cc3OC)N(C)[C@H]3[C@@](O)(C(N)=O)[C@H](OC(C)=O)[C@]5(CC)C=CCN6CC[C@]43[C@@H]65)C2)C1.O=S(=O)(O)O`: the Activity entry in the series on Mus musculus [17] is reported as “Toxic”; in the series with CHO [14], 40%; in the series on CHO [15], 15%; in the series with CHO [16] it was 3%.

In the case of `CC[C@]1(O)C[C@H]2CN(CCc3c([nH]c4ccccc34)[C@@](C(=O)OC)(c3cc4c(cc3OC)N(C)[C@H]3[C@@](O)(C(=O)NC)[C@H](OC(C)=O)[C@]5(CC)C=CCN6CC[C@]43[C@@H]65)C2)C1.O=S(=O)(O)O`, in the series on Mus musculus [17], the Activity result is reported as “Toxic”. In addition, in [18], the inhibition in vivo at 0.2 mg/kg came to 51%.

For the origin of these results see ChEMBL document CHEMBL3227917, “Structure-activity relationships of dimeric Catharanthus alkaloids. 2. Experimental antitumor activities of N-substituted deacetylvinblastine amide (vindesine) sulfates” (J Med Chem, 1979).
